# Screening results: PubChem, several laboratories
# The list is not random: actives were taken first. Their share in the collection is about 1.9%.
# procasp3 activ = activates human procaspase-3; recombinant procaspase-3 D3A, Ac-DEVD-pNA absorbance 405 nm; activation, % at 8.5 µM; hit rate 0.11% among 330,000; AID 463141;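 active = activation above the mean of all tested compounds plus 3 SD, cut at about 21% in these data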;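 also: 0% = DMSO alone and 100% = DMSO wells spiked with extra 5 µM PC-3 D3A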
#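 Test system: Procaspase-3 D3A mutant, all three cleavage aspartates alanine | Dosing: Single dose, 8.5 µM nominal compound, 0.8% DMSO | Schedule: 1 h preincubation, 2 h reaction | Technique: 405 nm absorbance of p-nitroaniline, reads at 0 and 120 min | Repeats: One well per compound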
# HIF activator = HIF pathway transcriptional activation. U2OS HRE-luciferase reporter, luminescence; normalized: DMSO 0%, desferrioxamine 100%. activation, % at 7.5 µM (by protocol). hit rate 0.32% among 300,000. AID 1910;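 active = mean activation of at least 10% of the iron chelator positive control signal, with at least half of replicates also reaching 10%; inconclusive = mean and replicate majority disagree about reaching 10%; inactive = mean and most replicates under 10%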
# Neddyl block = blocks human cullin neddylation; inhibition, % at 25 µM; TR-FRET cullin neddylation, biochemical; hit rate 0.58% among 360,000; in the data active = inhibition above about 36%
# Target sequence (P61081 whole entry, looked up): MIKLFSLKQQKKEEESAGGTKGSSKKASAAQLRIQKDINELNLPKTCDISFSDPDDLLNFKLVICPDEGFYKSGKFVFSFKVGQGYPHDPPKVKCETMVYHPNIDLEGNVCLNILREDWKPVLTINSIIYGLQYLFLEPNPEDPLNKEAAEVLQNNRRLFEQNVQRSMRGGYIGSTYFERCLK
# Target sequence (Q13564 whole entry, looked up): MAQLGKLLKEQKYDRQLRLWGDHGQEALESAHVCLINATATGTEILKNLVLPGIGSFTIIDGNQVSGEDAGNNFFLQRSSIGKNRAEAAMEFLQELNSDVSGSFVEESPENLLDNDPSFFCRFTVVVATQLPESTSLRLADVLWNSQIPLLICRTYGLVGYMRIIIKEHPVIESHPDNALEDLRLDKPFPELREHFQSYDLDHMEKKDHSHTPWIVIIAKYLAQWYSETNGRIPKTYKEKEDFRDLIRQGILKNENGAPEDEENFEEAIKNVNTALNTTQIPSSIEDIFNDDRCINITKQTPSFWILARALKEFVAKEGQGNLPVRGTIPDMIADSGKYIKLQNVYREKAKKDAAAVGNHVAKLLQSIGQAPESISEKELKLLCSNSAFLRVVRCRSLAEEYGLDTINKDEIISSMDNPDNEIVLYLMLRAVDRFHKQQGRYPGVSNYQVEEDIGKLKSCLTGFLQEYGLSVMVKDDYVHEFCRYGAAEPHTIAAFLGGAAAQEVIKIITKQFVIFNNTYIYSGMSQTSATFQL
# Calb FLC = C. albicans growth modulation with fluconazole; hit rate 0.57% among 300,000; AID 1979; growth inhibition, % (test concentration not listed); C. albicans CaCi-2 + fluconazole, Alamar Blue growth, 48 h;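 active = growth inhibition above about 58% in most replicates, limit read from the data, passing the limit was not always enough; inconclusive = exactly half the replicates above a set limit; inactive = most replicates below a set limit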;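 also: all wells also contain fluconazole at 8 µg/ml as a sub-toxic cotreatment; 0% = median of DMSO wells and 100% = median of geldanamycin control wells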
# GAA850 FXN act = increases GAA850 frataxin promoter reporter activity; HEK293 lucGAA850 FXN promoter luciferase reporter, 24 h; percent of 10 µM SAHA response; activation, % at 6 µM; hit rate 0.56% among 360,000;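 active = activation above the average of all compounds screened plus 3 SD, cutoff fixed separately per campaign, cut at about 7.5% in these data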;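 also: 0% = DMSO wells and 100% = 10 µM SAHA wells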
# proCasp7 act = counter-screen for procaspase-3 activators: activators of human procaspase-7 | recombinant procaspase-7, Ac-DEVD-pNA absorbance 405 nm; D23A/D198A/D206A triple mutant, cannot self-cleave; scale: DMSO 0, 5 µM enzyme 100 | activation, % at 8.5 µM | hit rate 0.093% among 330,000 | P55210 | AID 463210;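 active = percent activation above the screen-wide mean plus 3 SD, cut at about 25% in these data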
#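 buffer or medium = Zinc-free HEPES/NaCl buffer, pH 7.4 | material = Procaspase-7 triple mutant (PC-7 D3A) | input = 2 µM procaspase-7 mutant as dispensed | signal = Epi-absorbance of released pNA at 405 nm, two timepoints | timing = 1 h preincubation, 2 h reaction | replicates = singlicate compound testing | evaluation = % activation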
# GAA30 FXN cntr = GAA30 FXN promoter activation counter-screen; shares compounds with GAA850 FXN act; HEK293 lucGAA30 FXN promoter luciferase, 24 h; DMSO = 0%, 5 µM ipriflavone = 100%; activation, % at 6 µM; hit rate 66% among 1,900; AID 588350;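 active = mean activation above the mean of solvent-only control wells plus 3 SD, cut at about 22% in these data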;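 also: counterscreen of GAA850 promoter hits where activity marks nonselective or luminescence artifacts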
# FXN GAA850 conf = GAA850 FXN promoter activation confirmation; HEK293 lucGAA850 FXN promoter luciferase reporter, 24 h; 100% = activation by SAHA; activation, % at 6 µM; hit rate 86% among 1,900; shares compounds with GAA850 FXN act;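 active = mean activation above a set limit taken from the primary screen, cut at about 8% in these data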;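 also: 0% = DMSO wells and 100% = 10 µM SAHA wells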
# An asterisk follows results filed as active; ? = inconclusive; / = no result given.
SMILES,procasp3 activ,HIF activator,Neddyl block,Calb FLC,GAA850 FXN act,proCasp7 act,GAA30 FXN cntr,FXN GAA850 conf
O=C(c1cc(COc2ccc(F)cc2Cl)on1)N1CCSCC1,2,2,10,0,10*,4,110*,44*
O=C1CCC2(CCCCC2)N1,/,/,5,/,-2,/,/,/
Cc1ccc(-n2c(N)c(C#N)c(-c3ccccc3)c(C#N)c2=O)cc1,2,0,-260,-15,0,7,/,/
Cc1ccc(Nc2nc(CSc3nnc(-c4ccccc4)n3C)cs2)cc1,-18,3,1,-13,7.6*,-18,120*,41*
O=C(Nc1cccnc1Cl)c1ccc2c(Cl)c3c(nc2c1)CCC3,/,0,-96,-2,7.7*,/,113*,30*
CCc1nc2c(OCc3cc(Cl)cc(Cl)c3)cccn2c1N(C)C(=O)c1ccc(C)cc1,/,/,0,/,0,/,/,/
COc1ccc(-c2cnc3cccnn23)cn1,/,/,/,/,2,/,/,/
Cc1cc(C(=O)CSc2n[nH]c(N)n2)c(C)n1-c1ccccc1,-1,2,-6,41,8.9*,-1,101*,28*
Cc1ccc(OCc2occc2C(=O)O)cc1,/,/,6,/,5,/,/,/
CC1CCN(CC(CS(=O)(=O)c2ccc([N+](=O)[O-])cc2)N2CCC(C)CC2)CC1 (stereo not drawn),1,0,-32,-18,9.7*,-6,61*,16*
Nc1cccc2nc3ccccc3cc12,-12,0,/,/,19*,-6,-14,101*
CC(Sc1ccc(Cl)cc1)C(=O)Nc1ccc2c(c1)OCO2 (stereo not drawn),-3,2,-3,-70,2,0,/,/
COC(=O)c1c(-c2cccs2)csc1NC(=O)c1cccnc1,-8,1,21,95*,9.8*,14,69*,26*
O=C(N/N=C\c1cccc(Cl)c1)c1n[nH]c2c1CCCC2,-4,1,1,8,10*,-7,73*,20*
CCCCNC(=O)COC(=O)c1c2c(nc3ccccc13)/C(=C/c1cccs1)CC2,-41,/,/,/,0,-25,/,/
CCCNC(=O)C1(C)CCCN(C(=O)C2(c3ccc(Cl)cc3)CCCC2)C1 (stereo not drawn),/,/,9,/,0,/,/,/
Cc1ccc(-c2cc(-c3ccc(C)o3)nc(N)c2C#N)cc1,-31,0,33,5,-1,-28,/,/
CCN1C(=O)[C@H]2[C@@H](c3ccc(C)cc3)N3C(=O)N(c4cccc(Cl)c4)C(=O)[C@@]3(Cc3ccc(Cl)cc3)[C@H]2C1=O,7,/,-1,/,1,-6,/,/
CC1CCC(C(C)C)C(OC(=O)Cn2c(-c3ccc(Cl)cc3)[n+](C)c3ccccc32)C1 (stereo not drawn),-3,0,1,-4,-5,7,/,/
CCCCOC(=O)Nc1nnc(CC)s1,0,/,-20,-13,7.7*,3,51*,27*
CC(C)C[C@@]12C(=O)N(c3ccc(Br)cc3)C(=O)N1[C@H](c1ccc(Br)cc1)[C@@H]1C(=O)N(C(C)(C)C)C(=O)[C@@H]12,-6,-10,-7,8,17*,5,18,18*
CCOC(=O)C1(C)CCN1C(=O)c1ccc(OC)c(F)c1 (stereo not drawn),/,/,1,/,0,/,/,/
COc1ccc(Nc2nnc(-c3ccccc3)c3ccccc23)cc1C(=O)N1CCCCC1,-2,0,/,21,-2,2,/,/
CCOC1=C2CN(S(=O)(=O)c3ccc(C)cc3)[C@@H](c3cccs3)C[C@H]2[C@H]2C(=O)N(c3ccccc3)C(=O)[C@H]2C1,/,/,-70,/,/,/,/,/
Cc1cc(C)cc(OCCNC(=O)c2cc(S(=O)(=O)N3CCOCC3)ccc2F)c1,-9,-8,-4,-1,1,-2,/,/
SMILES,procasp3 activ,HIF activator,Neddyl block,Calb FLC,GAA850 FXN act,proCasp7 act,GAA30 FXN cntr,FXN GAA850 conf
CC(=O)O[C@@H](C[C@@H](C)C1=C2C[C@H](O)C3[C@@]4(C)CCC(=O)C(C)(C)C4CC[C@]3(C)[C@@]2(C)CC1)[C@H]1OC1(C)C (stereo partly drawn),/,/,2,/,-2,/,/,/
CC[C@@]12C(=O)N(c3cccc(C)c3)C(=O)N1[C@H](c1ccc(Br)cc1)[C@@H]1C(=O)N(C(C)(C)C)C(=O)[C@@H]12,-10,0,-9,17,16*,-1,23*,11*
CC1=C(C(=O)NC2CC(C)(C)Cc3c2cnn3-c2cccc(F)c2)OCCO1 (stereo not drawn),3,0,-1,0,2,-1,/,/
C/C(=N\Nc1nc2ccccc2[nH]1)c1ccc(C)o1,-7,2,7,-37,8.4*,1,121*,36*
N#CC1=C(N)S[C@H](C(=O)C23CC4CC(CC(C4)C2)C3)[C@H]1c1ccncc1,-3,-1,0,1,8.5*,-3,4,12*
CN1OC[C@@H]2CN(S(=O)(=O)c3ccccc3)[C@H](c3ccc(-n4ccnc4)cc3)C[C@@H]21,/,/,-2,/,/,/,/,/
O=C(Nc1ccc2oc(-c3cccc4ccccc34)nc2c1)c1ncn[nH]1,7,5,/,-5,8.8*,-1,104*,41*
c1cncc(CNc2cccc(-c3nc4ccccc4[nH]3)c2)c1,-1,4,/,-2,8.5*,9,89*,28*
Cc1cc(C(=O)N2CCC2(C)C(=O)NS(=O)(=O)c2ccc(Cl)cc2)nn1C (stereo not drawn),/,/,-2,/,2,/,/,/
COc1ccc(OC)c(-c2cc(C(=O)Nc3c(C)nn(Cc4ccccc4)c3C)no2)c1,7,0,16,3,7.8*,-3,8,13*
CC(C)NC(=O)N1Cc2cc(C(=O)NC3CCCCC3)nc(-c3cccc(-c4cccnc4)c3)c2[C@@H]1CCO,/,/,10,/,/,/,/,/
CCCCC1(Cc2ccc([N+](=O)[O-])cc2)C(=O)N(c2ccccc2)N(c2ccccc2)C1=O,11,0,1,7,9.5*,15,14,7
C=CCn1c(-c2csc(-c3ccc(OC)c(OC)c3)n2)n[nH]c1=S,-3,0,-41,7,7.6*,-39,6,11*
O=C(O)CCC(C(=O)O)N1C(=O)C2C3CCC(C3)C2C1=O (stereo not drawn),/,/,12,/,0,/,/,/
COc1ccc(CNC(=S)N/N=C/c2ccncc2)cc1,-6,0,-26,-1,-1,8,/,/
CSCC[C@H](NS(=O)(=O)c1ccc(C)cc1)C(=O)N1CCC(C(=O)N[C@@H](Cc2ccc(O)cc2)C(=O)O)CC1,7,0,2,-1,1,-1,/,/
COc1ccc(/C=C/C2=NNC(=O)CC2)cc1,-2,1,-7,46,7.7*,-3,83*,32*
NC1=NC(=O)/C(=C/c2ccccc2OS(=O)(=O)c2ccccc2)S1,11,-1,16,-5,-1,7,/,/
